Assay results: publication PMC13570607 (European journal of medicinal chemistry, 2025)

Legend:
TG2 = biological target: T1, TG2 (Homo sapiens, UniProt P21980); experiment: TG2 transamidase activity in protein lysates of treated SKOV3 cells; type: cell-based
T1 sequence (P21980 1-687): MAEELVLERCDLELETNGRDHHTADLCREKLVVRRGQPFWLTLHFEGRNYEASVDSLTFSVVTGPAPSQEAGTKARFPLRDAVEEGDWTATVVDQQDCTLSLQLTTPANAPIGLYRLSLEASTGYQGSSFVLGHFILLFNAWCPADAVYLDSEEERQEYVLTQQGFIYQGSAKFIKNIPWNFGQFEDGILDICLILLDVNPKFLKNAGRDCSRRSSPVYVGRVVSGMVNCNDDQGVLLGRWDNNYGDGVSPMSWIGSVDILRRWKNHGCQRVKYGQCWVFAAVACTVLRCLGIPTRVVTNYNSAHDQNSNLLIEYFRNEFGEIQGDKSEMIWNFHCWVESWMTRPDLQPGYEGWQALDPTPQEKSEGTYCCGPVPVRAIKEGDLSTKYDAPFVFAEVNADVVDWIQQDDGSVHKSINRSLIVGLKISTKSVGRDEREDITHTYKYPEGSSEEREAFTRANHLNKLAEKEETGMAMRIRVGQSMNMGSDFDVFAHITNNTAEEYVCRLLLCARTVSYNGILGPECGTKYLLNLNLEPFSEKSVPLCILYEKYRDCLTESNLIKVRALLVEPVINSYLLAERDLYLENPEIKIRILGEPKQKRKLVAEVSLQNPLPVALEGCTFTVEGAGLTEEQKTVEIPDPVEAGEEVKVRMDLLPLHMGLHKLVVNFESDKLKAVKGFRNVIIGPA
Outline: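 SKOV3 cells were treated with 10 μM test compound for 24 h, and lysates were assayed in a colorimetric transamidase kit. Controls were a reference TG2 inhibitor at 20 μM, VHL ligand at 10 μM, 50 mM EDTA, and lysates of TG2-knockdown or control-shRNA cells. Lysates were incubated with assay mixture for 30 min at 37 °C, then washed, including a 0.1 M NaOH wash. Detection used streptavidin-HRP (1:2000, 15 min, 37 °C), then HRP substrate for 5 min, stopped, and read at 450 nm.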

[1] = Hepatic microsomal stability; type: in vitro ADME; conditions: mouse liver microsomes 1 mg/mL; 1 μM compound; NADPH
Outline: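 Incubation buffer was 100 mM potassium phosphate, pH 7.4. The reaction was started with NADPH (1 mM final). Aliquots taken at 0, 5, 10, 20, 40 and 60 min were quenched in acetonitrile (5x v:v), filtered and analysed by LC-MS/MS. Data were log-transformed to give half-life and intrinsic clearance.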

[2] = Parallel Artificial Membrane Permeability Assay; type: in vitro ADME; conditions: 5 μM; 37 °C; 5 h
Outline: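 Passive permeability was measured on a pre-coated PAMPA plate. The donor (bottom) side held 0.02% BSA in PBS with compound added from DMSO solution. The receiver (top) side held 0.4% BSA in PBS. After 5 h at 37 °C, receiver samples were quantified by LC/MS/MS.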

Kinetic solubility = type: physicochemical; conditions: PBS pH 7.4; room temp 24 h
Outline: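 A 10 mM DMSO stock was diluted 1 μL into 99 μL PBS pH 7.4. It was held at room temperature for 24 h, filtered, and quantified by LC/MS/MS.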

Equilibrium solubility = type: physicochemical; conditions: PBS pH 7.4; 24 h
Outline: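 About 1-2 mg of dry compound was added to 1 mL PBS pH 7.4 in a test tube. The mixture was inverted for 24 h, then filtered, and the filtrate was quantified by LC/MS/MS.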

Row | Structure (SMILES) | TG2 enzymatic (transamidase) activity (TG2; 20 μM) | Microsomal Stability Clint [1] | Microsomal Stability T1/2 [1] | PAMPA Permeability [2] | Kinetic Solubility (Kinetic solubility) | Equilibrium Solubility (Equilibrium solubility) | TG2 enzymatic (transamidase) activity (TG2; 10 μM, 24 hours)
1 | Cc1cc(N(C)C)nc(Nc2ccc(NC(=O)Cc3ccccc3)cc2)n1 [MT4] | no effect on transamidating activity | 46 µL/min/mg | 15.2 min | 2.60 10^−6 cm*s^−1 | 54.96 µM | 0.76 µM | –
2 | Cc1ncsc1-c1ccc(CNC(=O)[C@@H]2C[C@@H](O)CN2C(=O)[C@@H](N)C(C)(C)C)cc1 [VHL ligand 1] | – | – | – | – | – | – | no effect on transamidating activity
